# Reference: PMC3518307 (Bioorganic & medicinal chemistry letters, 2012)
# Columns and labels:
# [1] = target: reverse transcriptase from HIV-1 (Human immunodeficiency virus type 1 group M subtype B, UniProt P04585); experiment: Single point assay of HIV-RT activity; format: biochemical; settings: mono-intercalators
# telomerase = telomerase (Homo sapiens, UniProt O14746); experiment: Telomerase inhibition assay using partially purified telomerase; format: biochemical
# How it was run: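 Partially purified telomerase, prepared by an adapted published procedure, used instead of the crude HeLa cell homogenate of the standard assay to limit extra nucleic acids that could bind bis-intercalators in the mix; IC50 from inhibition curves, with error values reported.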
# telomerase, sequence (O14746 whole entry): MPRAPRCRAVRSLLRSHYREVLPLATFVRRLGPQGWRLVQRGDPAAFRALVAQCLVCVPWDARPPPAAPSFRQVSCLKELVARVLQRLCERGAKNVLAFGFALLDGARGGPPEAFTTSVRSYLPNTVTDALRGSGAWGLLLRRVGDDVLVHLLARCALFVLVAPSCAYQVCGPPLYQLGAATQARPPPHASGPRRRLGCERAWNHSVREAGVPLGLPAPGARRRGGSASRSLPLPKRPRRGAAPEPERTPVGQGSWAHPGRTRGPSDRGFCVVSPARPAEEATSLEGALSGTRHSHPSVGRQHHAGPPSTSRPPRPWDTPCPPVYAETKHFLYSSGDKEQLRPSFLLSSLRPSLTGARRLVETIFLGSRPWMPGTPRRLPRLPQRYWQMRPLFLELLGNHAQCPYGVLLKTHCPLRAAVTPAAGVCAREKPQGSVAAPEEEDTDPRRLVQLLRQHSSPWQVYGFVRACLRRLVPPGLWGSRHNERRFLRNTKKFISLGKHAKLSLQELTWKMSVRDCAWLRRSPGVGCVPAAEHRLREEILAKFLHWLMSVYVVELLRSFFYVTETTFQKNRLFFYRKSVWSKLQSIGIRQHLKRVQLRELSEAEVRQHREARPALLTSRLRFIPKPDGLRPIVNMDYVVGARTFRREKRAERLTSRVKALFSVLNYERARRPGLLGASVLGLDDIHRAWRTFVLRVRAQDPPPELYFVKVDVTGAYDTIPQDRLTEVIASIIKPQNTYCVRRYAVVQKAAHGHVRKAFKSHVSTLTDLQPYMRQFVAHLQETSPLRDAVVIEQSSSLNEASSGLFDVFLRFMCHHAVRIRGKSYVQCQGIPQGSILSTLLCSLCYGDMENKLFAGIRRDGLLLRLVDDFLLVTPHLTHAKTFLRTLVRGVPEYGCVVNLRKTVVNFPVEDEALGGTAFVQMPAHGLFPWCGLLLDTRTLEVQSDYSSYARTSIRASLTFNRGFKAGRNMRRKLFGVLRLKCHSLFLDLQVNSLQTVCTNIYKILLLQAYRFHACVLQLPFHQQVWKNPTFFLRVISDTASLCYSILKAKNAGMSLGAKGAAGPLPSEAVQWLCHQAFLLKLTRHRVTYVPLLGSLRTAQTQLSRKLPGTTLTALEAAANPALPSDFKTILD
# telomerase, sequence (O60832 whole entry partner): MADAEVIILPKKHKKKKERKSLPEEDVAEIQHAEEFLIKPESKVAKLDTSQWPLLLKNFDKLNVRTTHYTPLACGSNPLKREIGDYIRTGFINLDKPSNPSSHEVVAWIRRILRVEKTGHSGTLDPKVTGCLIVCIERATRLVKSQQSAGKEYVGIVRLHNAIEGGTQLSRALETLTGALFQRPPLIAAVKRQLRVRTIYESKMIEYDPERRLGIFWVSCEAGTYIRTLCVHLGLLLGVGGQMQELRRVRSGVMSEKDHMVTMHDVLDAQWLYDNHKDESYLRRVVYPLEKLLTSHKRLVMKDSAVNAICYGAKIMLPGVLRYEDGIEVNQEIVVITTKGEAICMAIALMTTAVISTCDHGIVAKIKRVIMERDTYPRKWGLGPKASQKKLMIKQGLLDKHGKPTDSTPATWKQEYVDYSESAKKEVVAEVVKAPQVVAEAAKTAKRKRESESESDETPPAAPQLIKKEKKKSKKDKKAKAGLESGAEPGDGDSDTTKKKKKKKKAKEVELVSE
# telomerase, sequence (Q9NPE3 whole entry partner): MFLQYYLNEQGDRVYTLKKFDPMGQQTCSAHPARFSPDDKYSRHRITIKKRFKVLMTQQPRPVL
# telomerase, sequence (Q9NX24 whole entry partner): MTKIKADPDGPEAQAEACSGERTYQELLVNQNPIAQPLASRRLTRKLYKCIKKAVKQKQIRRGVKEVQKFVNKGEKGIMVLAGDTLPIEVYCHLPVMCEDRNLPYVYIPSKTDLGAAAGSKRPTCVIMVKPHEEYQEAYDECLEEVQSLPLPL
# telomerase, sequence (Q9NY12 whole entry partner): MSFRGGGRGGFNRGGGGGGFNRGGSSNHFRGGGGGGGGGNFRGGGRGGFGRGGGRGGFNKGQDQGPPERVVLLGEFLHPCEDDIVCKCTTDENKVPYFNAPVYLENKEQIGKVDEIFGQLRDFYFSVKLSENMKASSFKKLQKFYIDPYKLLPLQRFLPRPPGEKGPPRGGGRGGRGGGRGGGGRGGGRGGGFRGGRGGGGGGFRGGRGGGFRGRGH
# telomerase, sequence (Q9BUR4 whole entry partner): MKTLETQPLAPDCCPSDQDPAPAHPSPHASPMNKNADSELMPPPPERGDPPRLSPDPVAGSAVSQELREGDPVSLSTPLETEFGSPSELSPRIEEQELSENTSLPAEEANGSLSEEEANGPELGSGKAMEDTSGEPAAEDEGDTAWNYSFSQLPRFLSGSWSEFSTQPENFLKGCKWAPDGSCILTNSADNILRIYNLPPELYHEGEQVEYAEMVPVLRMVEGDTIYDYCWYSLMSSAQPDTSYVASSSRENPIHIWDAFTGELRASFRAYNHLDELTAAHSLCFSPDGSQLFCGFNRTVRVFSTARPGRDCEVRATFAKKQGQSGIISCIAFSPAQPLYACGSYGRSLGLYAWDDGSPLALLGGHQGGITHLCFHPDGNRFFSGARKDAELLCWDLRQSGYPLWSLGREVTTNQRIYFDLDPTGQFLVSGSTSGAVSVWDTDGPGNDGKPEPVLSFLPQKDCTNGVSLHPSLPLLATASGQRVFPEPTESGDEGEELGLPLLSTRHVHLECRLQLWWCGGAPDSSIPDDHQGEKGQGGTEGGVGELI
Compound,IC50 estimates against reverse transcriptase [1],IC50 (telomerase) [nM]
O=C(O)c1cccc2cc3ccccc3cc12 [1-Anthracene carboxylic acid],No inhibition observed,
COc1ccc2nc3cc(Cl)ccc3c(N)c2c1 [9-Amino-6-Chloro-2-Methoxy acridine],No inhibition observed,
O=C(O)c1ccc2cc3ccccc3cc2c1 [2-Anthracene carboxylic acid],No inhibition observed,
NCCCC[C@H](NC(=O)CCNC(=O)C(N)CN)C(N)=O (some centres unmarked) [compound 1],,103
O=C(O)c1c2ccccc2nc2ccccc12 [9-Acridine carboxylic acid],No inhibition observed,
